Assay [1] addresses T1, Sodium channel protein type 4 subunit alpha (Homo sapiens, UniProt P35499). The experiment in a line: Modulation of human Nav1.4 in open-inactivated state assessed as inhibition of inward current after 4 mins by whole-cell electrophysiology. In a few lines:
(§1)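 Cells dissociated with trypsin-EDTA are kept in serum-free medium and recorded by QPatch HT whole-cell clamp with a high-frequency, pathophysiological protocol. The open-inactivated test pulse depolarizes from about -70 mV. After 4 min of vehicle (0.1% DMSO), 0.3–10 µM is added cumulatively, 4 min per level. Percent inhibition of peak inward current uses the mean of the last three sweeps against vehicle. IC50 is fitted by a constrained 4-parameter logistic, mean ± SD of ≥3 experiments.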

Assay [2] concerns the target T1, Sodium channel protein type 4 subunit alpha. As to the kind of experiment: Modulation of human Nav1.4 in closed state assessed as inhibition of inward current after 4 mins by whole-cell electrophysiology. In a few lines: (§2)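 Automated whole-cell patch clamp (QPatch HT) on trypsin-EDTA-dissociated cells held in serum-free medium. Closed-state test pulse depolarizes from -100 mV. 0.1% DMSO vehicle for 4 min is followed by four cumulative bolus concentrations (0.3–10 µM, 0.1% DMSO final), each incubated 4 min. Peak inward current from the last three sweeps is compared with vehicle, and IC50 comes from a 4-parameter logistic fit constrained 0–100%, n≥3.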

Assay [3] concerns the target T2, Sodium channel protein type 9 subunit alpha (Homo sapiens, UniProt Q15858). As to the kind of experiment: Modulation of human Nav1.7 in open-inactivated state assessed as inhibition of inward current after 4 mins by whole-cell electrophysiology. In a few lines: as §1
The target of assay [4] is T3, Sodium channel protein type 3 subunit alpha (Homo sapiens, UniProt Q9NY46). The experiment in a line: Modulation of human Nav1.3 in closed state assessed as inhibition of inward current after 4 mins by whole-cell electrophysiology. In a few lines:
as §2

The target in assay [5] is T2, Sodium channel protein type 9 subunit alpha. The experiment in a line: Modulation of human Nav1.7 in closed state assessed as inhibition of inward current after 4 mins by whole-cell electrophysiology. In a few lines: as §2
For assay [6], the target named is T3, Sodium channel protein type 3 subunit alpha. The experiment in a line: Modulation of human Nav1.3 in open-inactivated state assessed as inhibition of inward current after 4 mins by whole-cell electrophysiology.

T2 sequence (Q15858 whole entry): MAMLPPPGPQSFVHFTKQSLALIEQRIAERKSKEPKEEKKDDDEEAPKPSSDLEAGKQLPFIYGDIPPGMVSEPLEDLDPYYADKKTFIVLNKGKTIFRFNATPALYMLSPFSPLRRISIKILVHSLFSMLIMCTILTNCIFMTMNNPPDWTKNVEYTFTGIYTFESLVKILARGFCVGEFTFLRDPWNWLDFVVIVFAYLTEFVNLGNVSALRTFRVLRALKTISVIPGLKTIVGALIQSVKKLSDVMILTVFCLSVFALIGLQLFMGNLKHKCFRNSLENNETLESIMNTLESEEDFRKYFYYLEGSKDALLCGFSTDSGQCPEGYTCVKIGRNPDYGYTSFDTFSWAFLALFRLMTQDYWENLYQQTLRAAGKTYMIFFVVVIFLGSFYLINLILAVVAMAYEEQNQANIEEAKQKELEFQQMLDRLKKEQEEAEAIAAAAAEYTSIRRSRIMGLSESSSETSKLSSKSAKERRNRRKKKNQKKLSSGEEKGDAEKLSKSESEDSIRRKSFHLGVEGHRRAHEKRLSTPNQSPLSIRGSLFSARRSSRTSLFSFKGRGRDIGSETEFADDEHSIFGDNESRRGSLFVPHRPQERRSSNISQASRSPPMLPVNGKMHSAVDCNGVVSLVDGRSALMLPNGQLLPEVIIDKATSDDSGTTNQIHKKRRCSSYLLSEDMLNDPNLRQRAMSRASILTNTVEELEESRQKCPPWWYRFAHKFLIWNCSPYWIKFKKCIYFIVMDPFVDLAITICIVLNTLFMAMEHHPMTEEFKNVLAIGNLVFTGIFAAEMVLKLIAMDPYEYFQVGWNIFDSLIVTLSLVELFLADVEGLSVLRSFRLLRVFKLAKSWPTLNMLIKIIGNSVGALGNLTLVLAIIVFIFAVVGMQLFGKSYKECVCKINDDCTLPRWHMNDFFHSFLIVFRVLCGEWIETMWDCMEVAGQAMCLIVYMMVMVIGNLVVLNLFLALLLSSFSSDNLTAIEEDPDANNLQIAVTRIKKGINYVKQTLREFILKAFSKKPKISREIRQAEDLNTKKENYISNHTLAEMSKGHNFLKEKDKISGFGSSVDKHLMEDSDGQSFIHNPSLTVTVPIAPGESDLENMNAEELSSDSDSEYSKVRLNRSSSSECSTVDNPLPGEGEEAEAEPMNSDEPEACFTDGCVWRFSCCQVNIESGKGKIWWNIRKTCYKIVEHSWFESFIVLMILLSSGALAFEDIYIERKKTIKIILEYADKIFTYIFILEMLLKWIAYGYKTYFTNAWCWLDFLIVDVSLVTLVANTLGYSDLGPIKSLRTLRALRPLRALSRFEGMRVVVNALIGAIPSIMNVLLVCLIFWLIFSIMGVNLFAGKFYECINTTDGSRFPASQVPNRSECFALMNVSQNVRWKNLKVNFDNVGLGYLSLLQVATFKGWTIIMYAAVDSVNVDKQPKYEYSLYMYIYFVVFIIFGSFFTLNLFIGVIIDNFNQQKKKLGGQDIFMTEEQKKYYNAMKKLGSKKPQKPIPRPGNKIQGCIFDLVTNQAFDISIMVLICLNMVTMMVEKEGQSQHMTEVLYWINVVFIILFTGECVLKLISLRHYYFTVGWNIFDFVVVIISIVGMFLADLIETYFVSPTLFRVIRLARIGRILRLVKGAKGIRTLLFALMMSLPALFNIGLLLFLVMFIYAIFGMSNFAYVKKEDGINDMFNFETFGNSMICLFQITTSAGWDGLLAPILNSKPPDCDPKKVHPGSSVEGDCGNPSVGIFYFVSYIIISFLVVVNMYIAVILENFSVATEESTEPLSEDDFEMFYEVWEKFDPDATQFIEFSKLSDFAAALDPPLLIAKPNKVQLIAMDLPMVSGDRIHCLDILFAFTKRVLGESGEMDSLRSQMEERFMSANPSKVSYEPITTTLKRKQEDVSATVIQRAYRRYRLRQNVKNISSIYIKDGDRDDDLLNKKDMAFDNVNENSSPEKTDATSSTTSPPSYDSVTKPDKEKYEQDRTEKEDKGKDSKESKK
T3 sequence (Q9NY46 whole entry): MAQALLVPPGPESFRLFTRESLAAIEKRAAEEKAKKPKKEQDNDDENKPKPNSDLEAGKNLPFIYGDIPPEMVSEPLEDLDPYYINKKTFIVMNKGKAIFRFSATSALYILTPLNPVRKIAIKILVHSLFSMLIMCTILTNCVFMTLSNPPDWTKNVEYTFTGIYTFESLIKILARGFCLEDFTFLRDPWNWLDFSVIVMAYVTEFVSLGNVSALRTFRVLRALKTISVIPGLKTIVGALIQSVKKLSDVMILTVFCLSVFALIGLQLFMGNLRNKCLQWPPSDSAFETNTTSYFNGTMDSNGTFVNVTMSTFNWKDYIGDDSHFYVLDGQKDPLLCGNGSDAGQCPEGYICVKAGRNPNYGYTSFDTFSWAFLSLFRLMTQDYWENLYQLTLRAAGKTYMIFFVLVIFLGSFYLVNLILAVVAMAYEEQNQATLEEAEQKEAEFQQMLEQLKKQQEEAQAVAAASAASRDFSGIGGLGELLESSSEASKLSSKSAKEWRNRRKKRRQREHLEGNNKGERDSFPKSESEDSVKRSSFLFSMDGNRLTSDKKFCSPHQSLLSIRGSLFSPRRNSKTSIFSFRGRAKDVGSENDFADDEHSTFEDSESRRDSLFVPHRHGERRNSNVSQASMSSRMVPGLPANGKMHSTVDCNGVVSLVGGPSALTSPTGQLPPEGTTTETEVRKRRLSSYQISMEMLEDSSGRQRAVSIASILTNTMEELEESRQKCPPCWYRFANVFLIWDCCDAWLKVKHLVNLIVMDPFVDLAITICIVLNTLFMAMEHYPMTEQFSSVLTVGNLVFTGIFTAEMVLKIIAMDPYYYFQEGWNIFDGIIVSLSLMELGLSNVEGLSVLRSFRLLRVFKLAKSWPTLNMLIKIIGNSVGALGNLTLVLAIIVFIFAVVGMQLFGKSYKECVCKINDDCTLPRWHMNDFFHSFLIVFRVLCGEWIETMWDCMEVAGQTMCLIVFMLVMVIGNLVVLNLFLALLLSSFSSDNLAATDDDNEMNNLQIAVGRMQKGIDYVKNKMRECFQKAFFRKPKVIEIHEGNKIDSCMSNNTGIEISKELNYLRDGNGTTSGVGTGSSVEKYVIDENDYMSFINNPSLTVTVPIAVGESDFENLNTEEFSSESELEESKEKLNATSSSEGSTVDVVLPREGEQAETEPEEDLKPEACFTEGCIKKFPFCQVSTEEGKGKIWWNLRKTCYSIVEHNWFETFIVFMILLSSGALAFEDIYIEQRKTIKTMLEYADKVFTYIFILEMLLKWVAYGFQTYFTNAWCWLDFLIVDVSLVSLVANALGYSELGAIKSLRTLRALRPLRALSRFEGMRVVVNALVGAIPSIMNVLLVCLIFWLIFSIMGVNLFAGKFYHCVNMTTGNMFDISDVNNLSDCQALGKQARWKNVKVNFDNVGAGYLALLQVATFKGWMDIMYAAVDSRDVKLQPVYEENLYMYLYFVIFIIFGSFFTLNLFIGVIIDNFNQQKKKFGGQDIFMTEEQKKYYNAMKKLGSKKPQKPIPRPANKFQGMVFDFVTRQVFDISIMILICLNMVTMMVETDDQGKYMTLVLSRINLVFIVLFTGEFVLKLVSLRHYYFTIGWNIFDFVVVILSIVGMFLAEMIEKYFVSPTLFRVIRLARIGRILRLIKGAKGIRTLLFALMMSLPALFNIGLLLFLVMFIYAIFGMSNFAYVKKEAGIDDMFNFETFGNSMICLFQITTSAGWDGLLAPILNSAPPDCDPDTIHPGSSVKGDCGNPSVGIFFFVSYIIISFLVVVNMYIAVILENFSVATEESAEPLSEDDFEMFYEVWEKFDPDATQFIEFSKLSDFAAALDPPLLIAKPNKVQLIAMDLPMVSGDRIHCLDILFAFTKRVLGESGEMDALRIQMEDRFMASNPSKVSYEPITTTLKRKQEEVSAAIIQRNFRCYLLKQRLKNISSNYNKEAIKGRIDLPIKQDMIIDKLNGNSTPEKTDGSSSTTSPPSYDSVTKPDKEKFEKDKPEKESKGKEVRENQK

As for `CNc1nc(-c2cccc(NC(=O)c3cc4ccccc4[nH]3)c2)c[nH]1`, the half-inhibitory concentration (IC50) in assay [1], in assay [2], in assay [3], in assay [4], in assay [5] and in assay [6] was greater than 30 µM throughout.
Take `CNc1nc(-c2cccc(NC(=O)c3cc4ccccc4[nH]3)c2)cn1C(=O)OC(C)(C)C`: the IC50 in assay [1], in assay [2], in assay [3], in assay [4], in assay [5] and in assay [6] was greater than 30 µM in each case.
For `CC(C)(C)OC(=O)n1cc(-c2ccc(NC(=O)c3ccc[nH]3)cc2)nc1N`, the IC50 in assay [1], in assay [2], in assay [3], in assay [4], in assay [5] and in assay [6] was greater than 30 µM in each case.
For `Nc1nc(-c2cccc(NC(=O)c3ccc[nH]3)c2)c[nH]1`, the half-inhibitory concentration (IC50) in assay [1], in assay [2], in assay [3], in assay [4], in assay [5] and in assay [6] was greater than 30 µM throughout.
In the case of `Nc1nc(-c2ccc(NC(=O)c3ccc[nH]3)cc2)c[nH]1`, the half-maximal inhibitory concentration (IC50) in assay [1] is greater than 30 µM; in assay [2] it was greater than 30 µM; in assay [3], 27 µM; in assay [4] it was greater than 30 µM; in assay [5], greater than 30 µM; in assay [6] it was greater than 30 µM.
Turning to `CC(C)(C)OC(=O)n1cc(-c2cccc(NC(=O)c3cc[nH]c3)c2)nc1N`, the half-maximal inhibitory concentration (IC50) in assay [1] was greater than 30 µM; in assay [2] it was greater than 30 µM; in assay [3] it was greater than 30 µM; in assay [4], greater than 30 µM; in assay [5], greater than 30 µM; in assay [6], 23 µM.
With `Nc1nc(-c2cccc(NC(=O)c3cc[nH]c3)c2)c[nH]1`, the half-maximal inhibitory concentration (IC50) in assay [1] was 15 µM; in assay [2], greater than 30 µM; in assay [3] it was greater than 30 µM; in assay [4], greater than 30 µM; in assay [5], greater than 30 µM; in assay [6] it was 12 µM.
`CC(C)(C)OC(=O)n1cc(-c2ccc(NC(=O)c3ccco3)cc2)nc1N`: the IC50 in assay [1] was greater than 30 µM; in assay [2], greater than 30 µM; in assay [3], 22 µM; in assay [4], greater than 30 µM; in assay [5], greater than 30 µM; in assay [6] it was 27 µM.
Take `CC(C)(C)OC(=O)n1cc(-c2cccc(NC(=O)c3cc4ccccc4[nH]3)c2)nc1N`: the IC50 in assay [1] was greater than 30 µM; in assay [2], greater than 30 µM; in assay [3], greater than 30 µM; in assay [4], greater than 30 µM; in assay [5] it was greater than 30 µM; in assay [6], 26 µM.
As to `CC(C)(C)OC(=O)n1cc(-c2ccc(NC(=O)c3cc4ccccc4[nH]3)cc2)nc1N`, the concentration for half-maximal inhibition (IC50) in assay [1] is 28 µM; in assay [2] it was greater than 30 µM; in assay [3] it was greater than 30 µM; in assay [4], greater than 30 µM; in assay [5], greater than 30 µM; in assay [6] it was 22 µM.
Consider `Nc1nc(-c2cccc(NC(=O)c3cc4ccccc4[nH]3)c2)c[nH]1`, for which the IC50 in assay [1], in assay [2], in assay [3], in assay [4], in assay [5] and in assay [6] was greater than 30 µM each time.
On to `Nc1nc(-c2ccc(NC(=O)c3cc4ccccc4[nH]3)cc2)c[nH]1`, for which the IC50 in assay [1], in assay [2], in assay [3], in assay [4], in assay [5] and in assay [6] was greater than 30 µM in each case.
Consider `CC(C)(C)OC(=O)n1cc(-c2cccc(NC(=O)c3c[nH]c4ccccc34)c2)nc1N`, for which the half-inhibitory concentration (IC50) in assay [1] was 26 µM; in assay [2], greater than 30 µM; in assay [3] it was greater than 30 µM; in assay [4], greater than 30 µM; in assay [5] it was greater than 30 µM; in assay [6], 27 µM.
Take `Nc1nc(-c2cccc(NC(=O)c3c[nH]c4ccccc34)c2)c[nH]1`: the IC50 is 14 µM in assay [1]; greater than 30 µM in assay [2]; 26 µM in assay [3]; greater than 30 µM in assay [4]; greater than 30 µM in assay [5]; 12 µM in assay [6].
With `CC(C)(C)OC(=O)n1cc(-c2cccc(NC(=O)[C@H]3CCCN3)c2)nc1N`, the IC50 in assay [1] is greater than 30 µM; in assay [2] it was greater than 30 µM; in assay [3], 29 µM; in assay [4], greater than 30 µM; in assay [5] it was greater than 30 µM; in assay [6], greater than 30 µM.
For the molecule `CC(C)(C)OC(=O)n1cc(-c2ccc(NC(=O)[C@H]3CCCN3)cc2)nc1N`, the IC50 in assay [1], in assay [2], in assay [3], in assay [4], in assay [5] and in assay [6] was greater than 30 µM each time.
Turning to `CC(C)(C)OC(=O)n1cc(-c2ccc(NC(=O)[C@@H]3CCCN3)cc2)nc1N`, the 50% inhibitory concentration (IC50) in assay [1] is greater than 30 µM; in assay [2] it was greater than 30 µM; in assay [3], 19 µM; in assay [4], greater than 30 µM; in assay [5], greater than 30 µM; in assay [6] it was 25 µM.
Regarding `Nc1nc(-c2ccc(NC(=O)[C@@H]3CCCN3)cc2)c[nH]1`, the IC50 is greater than 30 µM in assay [1]; greater than 30 µM in assay [2]; greater than 30 µM in assay [3]; greater than 30 µM in assay [4]; greater than 30 µM in assay [5]; 13 µM in assay [6].
On to `CNc1nc(-c2cccc(NC(=O)c3ccco3)c2)cn1C(=O)OC(C)(C)C`, for which the IC50 was greater than 30 µM in assay [1]; greater than 30 µM in assay [2]; 26 µM in assay [3]; greater than 30 µM in assay [4]; greater than 30 µM in assay [5]; greater than 30 µM in assay [6].
Turning to `Nc1nc(-c2cccc(NC(=O)c3ccc[nH]3)c2)cn1C(=O)c1ccc[nH]1`, the 50% inhibitory concentration (IC50) is greater than 30 µM in assay [1]; greater than 30 µM in assay [2]; 19 µM in assay [3]; greater than 30 µM in assay [4]; greater than 30 µM in assay [5]; 25 µM in assay [6].
As to `CC(C)(C)OC(=O)n1cc(-c2cccc(NC(=O)c3ccc[nH]3)c2)nc1N`, the IC50 is 25 µM in assay [1]; greater than 30 µM in assay [2]; greater than 30 µM in assay [3]; greater than 30 µM in assay [4]; greater than 30 µM in assay [5]; 25 µM in assay [6].
Regarding `CCN(CC)CC(=O)Nc1c(C)cccc1C` [LIDOCAINE], the half-maximal inhibitory concentration (IC50) in assay [1] came out at 2 µM; in assay [6], 10.5 µM.

The IC50 is the concentration at which inhibition is half-maximal.
